Measured values published in ChEMBL document CHEMBL2396651, “Improving the biological activity of the antimicrobial peptide anoplin by membrane anchoring through a lipophilic amino acid derivative” (Bioorg Med Chem Lett, 2013).
Converted amounts (≈) assume the structure as drawn. Numbered stars: 1 amine (or outer) side, 2 acyl side, 3 side chain; on linkers, the order of the positions; unused ones are H or OH. Square brackets hold non-standard residues; d marks the D form. Peptide text beside a SMILES is read from it. * marks the point of attachment. X1 = CCCCCCCCC[C@H](N[*:1])C(=O)[*:2]; Decanoyl = CCCCCCCCCC(=O)*

Key:
[1] = Induction of membrane lysis in DOPC large unilamellar vesicles model assessed as release of carboxyfluorescein at 50 ug/mL by fluorescence spectroscopic analysis relative to control; format: physicochemical
[2] = Hemolytic activity in sheep erythrocytes after 1 hr; format: ADME, cell-based; details: Ovis aries, Erythrocyte
How it was run: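 Red blood cells were exposed to the peptides, and hemoglobin leakage was the read-out.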

[3] = Therapeutic index, ratio of EC50 for hemolysis of sheep erythrocytes to MIC for Escherichia coli ATCC 8739; details: read-out: TI
How it was run: (§1)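 Computed as the hemolytic EC50 divided by the MIC against the named strain, both in the same mass-per-volume units. Both inputs come from this paper's hemoglobin-leakage and growth-inhibition assays.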

Staphylococcus aureus = experiment: Antibacterial activity against Staphylococcus aureus ATCC […] assessed as growth inhibition after 24 hrs by broth microdilution method; format: functional
[4] = Induction of membrane lysis in DOPC/DOPG large unilamellar vesicles model assessed as release of carboxyfluorescein at 50 ug/mL by fluorescence spectroscopic analysis relative to control; format: physicochemical
[5] = Therapeutic index, ratio of EC50 for hemolysis of sheep erythrocytes to MIC for Staphylococcus aureus ATCC […]; details: read-out: TI; how it was run: as §1
Escherichia coli = experiment: Antibacterial activity against Escherichia coli ATCC 8739 assessed as growth inhibition after 24 hrs by broth microdilution method; format: functional; details: ATCC 8739, 24 h

Compound	Activity [1] [%]	EC50 [2] [µg/mL]	selectivity ratio [3]	MIC (Staphylococcus aureus) [µg/mL]	Activity [4] [%]	selectivity ratio [5]	MIC (Escherichia coli) [µg/mL]
H-GLLKRIKTLL-NH2 [ANOPLIN]	41	> 500	> 12.2	20.6	35	> 24.3	41
CCCCCCCCC[C@H](NC(=O)CN)C(=O)N[C@@H](CC(C)C)C(=O)N[C@@H](CCCCN)C(=O)N[C@@H](CCCNC(=N)N)C(=O)N[C@H](C(=O)N[C@@H](CCCCN)C(=O)N[C@H](C(=O)N[C@@H](CC(C)C)C(=O)N[C@@H](CC(C)C)C(N)=O)[C@@H](C)O)[C@@H](C)CC (H-G[X1]LKRIKTLL-NH2)	47	108 (≈ 88.3 µM)	10.5	2.5 (≈ 2.04 µM)	48	43.2	5.2 (≈ 4.25 µM)
CCCCCCCCCC(=O)NCC(=O)N[C@@H](CC(C)C)C(=O)N[C@@H](CC(C)C)C(=O)N[C@@H](CCCCN)C(=O)N[C@@H](CCCNC(=N)N)C(=O)N[C@H](C(=O)N[C@@H](CCCCN)C(=O)N[C@H](C(=O)N[C@@H](CC(C)C)C(=O)N[C@@H](CC(C)C)C(N)=O)[C@@H](C)O)[C@@H](C)CC (Decanoyl-GLLKRIKTLL-NH2)	62	5 (≈ 3.82 µM)	2	2.5 (≈ 1.91 µM)	100	2	2.5 (≈ 1.91 µM)
CCCCCCCCC[C@H](NC(=O)[C@H](CC(C)C)NC(=O)[C@@H](NC(=O)[C@H](CCCCN)NC(=O)[C@@H](NC(=O)[C@H](CCCNC(=N)N)NC(=O)[C@H](CCCCN)NC(=O)[C@H](CC(C)C)NC(=O)[C@H](CC(C)C)NC(=O)CN)[C@@H](C)CC)[C@@H](C)O)C(N)=O (H-GLLKRIKTL[X1]-NH2)	48	77 (≈ 62.9 µM)	3.7	2.5 (≈ 2.04 µM)	48	30.8	10.3 (≈ 8.42 µM)
CCCCCCCCC[C@H](NC(=O)[C@H](CCCNC(=N)N)NC(=O)[C@H](CCCCN)NC(=O)[C@H](CC(C)C)NC(=O)[C@H](CC(C)C)NC(=O)CN)C(=O)N[C@@H](CCCCN)C(=O)N[C@H](C(=O)N[C@@H](CC(C)C)C(=O)N[C@@H](CC(C)C)C(N)=O)[C@@H](C)O (H-GLLKR[X1]KTLL-NH2)	45	39 (≈ 31.9 µM)	1.9	2.5 (≈ 2.04 µM)	48	15.6	10.3 (≈ 8.42 µM)
